Assay results gathered from unrelated publications.
Compare with care: the assays were run in different laboratories.
Organism: Pseudomonas aeruginosa
Effect on: microbial growth

Compound	method	strain	time	MIC
CCCCCCC/C=C/C(=O)N1C(=O)/C(=C(\O)c2ccncc2)C(=O)C1CC(C)C (centres unmarked)	–	PA01	–	> 200 µg/mL
Cc1ccc(C)n1-c1ccc(-c2nnc(-c3c(Cl)cccc3Cl)[nH]2)cc1	broth dilution	ATCC10145	18 h	62.5 µg/mL
CC(C)Oc1c(NC(=O)c2ccc(NC(=O)[C@H](CC(N)=O)NC(=O)c3ccc(NC(=O)c4cccc(N)c4)cc3)cc2)ccc(C(=O)Nc2ccc(C(=O)O)cc2)c1O	–	PA14	–	> 64 µg/mL
CN(C)[C@@H]1C(O)=C(C(N)=O)C(=O)[C@@]2(O)C(O)=C3C(=O)c4c(O)c(NC(=O)CNC(C)(C)C)nc(F)c4C[C@H]3C[C@@H]12.Cl.Cl	broth dilution	ATCC27853	–	> 32 µg/mL
CC1COc2c(N3CCN(C)CC3)c(F)cc3c(=O)c(C(=O)O)cn1c23 (centres unmarked)	broth dilution	PAO1	–	1 µg/mL
O=[N+]([O-])c1ccc(-c2nc3cccc(O)c3[nH]2)o1	broth dilution	ATCC27853	–	> 64 µg/mL
CCCCCCC#Cc1cncc(-c2nnc(SCc3ccc(Cl)cc3)n2C)c1	–	–	–	≥ 20 µg/mL
C[C@H]1COc2c(N3CCN(C)CC3)c(F)cc3c(=O)c(C(=O)O)cn1c23	broth dilution	CMCC10104	–	138 µM
CCCCCCC/C=C/C(=O)N1C(=O)/C(=C(/C)O)C(=O)C1Cc1ccc(O)cc1 (centres unmarked)	–	PA01	–	> 200 µg/mL
Cc1cc(C)n(C(=O)c2ccc(-n3c(C)ccc3C)cc2)n1	broth dilution	ATCC10145	18 h	250 µg/mL
Cc1ccc2nc(-c3ccc(Cl)cc3)n(Cc3ccccc3Cl)c2c1	broth dilution	ATCC27853	–	512 µg/mL
CC1=NN(CNC(=O)c2ccccc2)C(=O)C1=NNn1c(-c2ccccc2)nc2ccccc2c1=O	broth dilution	–	24 h	51.9 µM
CC(C)Oc1c(NC(=O)c2ccc(NC(=O)[C@H](CC(N)=O)NC(=O)c3ccc(NC(=O)c4ccc(C(F)(F)F)cc4)cc3)cc2)ccc(C(=O)Nc2ccc(C(=O)O)cc2)c1O	–	PA14	–	> 64 µg/mL
O=C1NN=C(N=Cc2ccccc2O)C1=NNn1c(-c2ccccc2)nc2ccccc2c1=O	broth dilution	–	24 h	111 µM
NC[C@H]1O[C@H](O[C@H]2[C@H](O)[C@@H](O[C@H]3O[C@H](CO)[C@@H](O)[C@H](N)[C@H]3O)[C@H](N)C[C@@H]2N)[C@H](N)C[C@@H]1O	broth dilution	CMCC10104	–	26.7 µM
COc1c(C(=O)Nc2ccc(C(=O)O)cc2)ccc2nc(-c3cc(NC(=O)C(CC(N)=O)NC(=O)c4ccc(NC(=O)c5ccc(C#N)cc5)cc4)cn3C)[nH]c12 (centres unmarked)	–	PA14	–	> 64 µg/mL
Clc1cccc(NCc2ccc(Oc3ccccn3)cc2)c1	–	–	–	> 50 µg/mL
C[C@@H](O)[C@H]1C(=O)N2C(C(=O)O)=C(S[C@@H]3CN[C@H](C(=O)N(C)C)C3)[C@H](C)[C@H]12	broth dilution	ATCC27853	–	0.25 µg/mL
COc1c(C)c(OC(C)=O)c(C)c(O)c1C(=O)/C=C/c1ccccc1	broth dilution	ATCC27853	–	5000 µg/mL
CCCCCCC/C=C/C(=O)N1C(=O)/C(=C(\O)c2ccc(O)cc2)C(=O)C1CC(C)C (centres unmarked)	–	PA01	–	> 200 µg/mL
NC[C@@H]1CN[C@H](CNC(=O)c2cc3ccc(-c4ccc(F)cc4)cc3[nH]2)C1	broth dilution	PAO1	–	25 µg/mL
Brc1cccc(NCc2ccc(Oc3ccccn3)cc2)c1	–	–	–	> 50 µg/mL
CCN1CCN(C(=O)N[C@@H](C(=O)N[C@@H]2C(=O)N3[C@@H]2SC(C)(C)[C@@H]3C(=O)O)c2ccccc2)C(=O)C1=O	–	–	–	12.5 µg/mL
CN(C)[C@@H]1C(O)=C(C(N)=O)C(=O)[C@@]2(O)C(O)=C3C(=O)c4c(cc5ccc(-c6ccccc6)cc5c4O)C[C@H]3C[C@@H]12	broth dilution	ATCC27853	–	32 µg/mL
CC1(C)SC2C(NC(=O)C(NC(=O)C3=C(O)C4(CC4)NC3=O)c3ccccc3)C(=O)N2C1C(=O)O (centres unmarked)	–	–	–	25 µg/mL

Compound	method	strain	time	MIC
CN(C)[C@@H]1C(O)=C(C(N)=O)C(=O)[C@@]2(O)C(O)=C3C(=O)c4c(cc5ccc(CN6CCCC6)cc5c4O)C[C@H]3C[C@@H]12	broth dilution	ATCC27853	–	32 µg/mL
Cc1ccc(C)n1-c1ccc(-c2nnc(-c3ccc(O)cc3)[nH]2)cc1	broth dilution	ATCC10145	18 h	250 µg/mL
COc1c(C)c(OS(=O)(=O)c2ccc3ccccc3c2)c(C)c(OS(=O)(=O)c2ccc3ccccc3c2)c1C(=O)/C=C/c1ccccc1	broth dilution	ATCC27853	–	5000 µg/mL
CC1(C)SC2C(NC(=O)C(NC(=O)C3=C(O)C4CCCN4C3=O)c3ccccc3)C(=O)N2C1C(=O)O (centres unmarked)	–	–	–	50 µg/mL
CN(C)CC(C)(C)CNc1nc(F)c2c(c1O)C(=O)C1=C(O)[C@]3(O)C(=O)C(C(N)=O)=C(O)[C@@H](N(C)C)[C@@H]3C[C@@H]1C2.Cl	broth dilution	ATCC27853	–	32 µg/mL
Clc1ccc(Cn2c(-c3ccc(Cl)cc3)nc3ccccc32)cc1	broth dilution	ATCC27853	–	256 µg/mL
CCCCCCC#Cc1cncc(-c2nnc(SCc3ccc(Cl)c(F)c3)n2C)c1	–	–	–	≥ 20 µg/mL
Cc1cc(C#N)ccc1C(=O)Nc1ccc(C(=O)N[C@@H](CC(N)=O)C(=O)Nc2ccc(C(=O)Nc3ccc(C(=O)Nc4ccc(C(=O)O)cc4)c(O)c3OC(C)C)cc2)cc1	–	PA14	–	8 µg/mL
CCCc1nc(N(C)C)c2c(c1O)C(=O)C1=C(O)[C@]3(O)C(=O)C(C(N)=O)=C(O)[C@@H](N(C)C)[C@@H]3C[C@@H]1C2.Cl.Cl	broth dilution	ATCC27853	–	> 32 µg/mL
CC(C)Oc1c(NC(=O)c2ccc(NC(=O)[C@H](CC(N)=O)NC(=O)c3ccc(NC(=O)C(C)Oc4ccccc4)cc3)cc2)ccc(C(=O)Nc2ccc(C(=O)O)cc2)c1O (some centres unmarked)	–	PA14	–	> 64 µg/mL
Cc1c(CN(C)C(=O)/C=C/c2cnc3c(c2)CC(NC(=O)OC(C)(C)C)C(=O)N3)oc2ccccc12 (centres unmarked)	broth dilution	PA01	–	> 32 µg/mL
CCCNc1nc(Cl)c2c(c1O)C(=O)C1=C(O)[C@]3(O)C(=O)C(C(N)=O)=C(O)[C@@H](N(C)C)[C@@H]3C[C@@H]1C2.Cl.Cl.Cl	broth dilution	ATCC27853	–	32 µg/mL
Cc1ccccc1NCc1ccc(Oc2ccccn2)cc1	–	–	–	> 50 µg/mL
O=C(CCCCCC[P+](c1ccccc1)(c1ccccc1)c1ccccc1)Nc1cc(O)c(O)c(O)c1.[Br-]	broth dilution	ATCC27853	18 h	> 32 µg/mL
O=c1cc(-c2ccccc2)oc2cc(O)c(O)c(O)c12	broth dilution	PAO1	–	256 µg/mL
CC(C)CCNc1nc(Cl)c2c(c1O)C(=O)C1=C(O)[C@]3(O)C(=O)C(C(N)=O)=C(O)[C@@H](N(C)C)[C@@H]3C[C@@H]1C2.Cl.Cl.Cl	broth dilution	ATCC27853	–	> 32 µg/mL
CC(C)Oc1c(NC(=O)c2ccc(NC(=O)[C@H](CC(N)=O)NC(=O)c3ccc(NC(=O)CCc4ccc(C#N)cc4)cc3)cc2)ccc(C(=O)Nc2ccc(C(=O)O)cc2)c1O	–	PA14	–	> 64 µg/mL
O=C(Cc1cc(O)c(O)c(O)c1)NCCCCCCCC[P+](c1ccccc1)(c1ccccc1)c1ccccc1.[Br-]	broth dilution	ATCC27853	18 h	> 32 µg/mL
CCCC(=O)Oc1c(C)c(O)c(C(=O)/C=C/c2ccccc2)c(OC)c1C	broth dilution	ATCC27853	–	5000 µg/mL
O=C(Nc1ccc2c(c1)OC(F)(F)O2)Nc1ccc(Cl)c(C(F)(F)F)c1	–	DSM19882	–	> 100 µM
CC(C)Oc1c(NC(=O)c2ccc(NC(=O)[C@H](CC(N)=O)NC(=O)c3ccc(NC(=O)c4ccc(C#N)nc4)cc3)cc2)ccc(C(=O)Nc2ccc(C(=O)O)cc2)c1O	–	PA14	–	> 64 µg/mL
COc1ccc(-c2nc3ccccc3n2Cc2ccccc2)cc1OC	broth dilution	ATCC27853	–	256 µg/mL
CC(C)Oc1c(N)ccc(C(=O)Nc2ccc(C(=O)N[C@@H](CC(N)=O)C(=O)Nc3ccc(C(=O)Nc4ccc(C(=O)Nc5ccc(C(=O)O)cc5)c(O)c4OC(C)C)cc3)cc2)c1O	–	PA14	–	32 µg/mL
CN(C)Cc1ccc2cc3c(c(O)c2c1)C(=O)C1=C(O)[C@]2(O)C(=O)C(C(N)=O)=C(O)[C@@H](N(C)C)[C@@H]2C[C@@H]1C3	broth dilution	ATCC27853	–	32 µg/mL
C[C@H]1COc2c(N3CCN(C)CC3)c(F)cc3c(=O)c(C(=O)O)cn1c23	agar dilution	PAO1	–	4 µg/mL
